ChEMBL document CHEMBL1150216, “Flavonol glycosides and steroidal saponins from the leaves of Cestrum nocturnum and their cytotoxicity” (J Nat Prod, 2001)
Converted amounts (≈) assume the structure as drawn.

What was measured:
[1] = Cytotoxicity against human HGF cells after 24 by MTT assay; format: cell-based; conditions: read-out: LD50 (the source's name)
In short: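 Primary human gingival fibroblasts from a healthy person's gingival biopsy, explant-cultured in α-MEM with 30% FBS and antibiotics, used at passages 5–7. Cells were seeded at 6×10^3 into 96-well plates for 24 h, PBS-washed, and exposed to compound for 24 h. Viability was read by MTT (0.2 mg/mL, 4 h), DMSO lysis and A540, giving LD50 in µg/mL.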

HSC-2 = assay: Cytotoxicity against human HSC2 cells after 24 by MTT assay; format: functional; conditions: read-out: LD50 (the source's name)

Row | Structure (SMILES) | CC50 [1] [mg/L] | CC50 (HSC-2) [mg/L]
1 | C[C@@H]1CC[C@@]2(OC1)O[C@H]1[C@@H](O)[C@H]3[C@@H]4CC=C5C[C@@H](O[C@@H]6O[C@H](CO)[C@H](O[C@@H]7O[C@H](CO)[C@@H](O)[C@H](O[C@@H]8OC[C@@H](O)[C@H](O)[C@H]8O)[C@H]7O[C@@H]7O[C@H](CO)[C@@H](O)[C@H](O[C@@H]8O[C@H](CO)[C@@H](O)[C@H](O)[C@H]8O)[C@H]7O)[C@H](O)[C@H]6O)[C@H](O)C[C@]5(C)[C@H]4CC[C@]3(C)[C@H]1[C@@H]2C | 22 (≈ 17.9 µM) | 4.4 (≈ 3.59 µM)
2 | C[C@@H]1O[C@@H](OC[C@H]2O[C@@H](Oc3c(-c4ccc(O)cc4)oc4cc(O)cc(O)c4c3=O)[C@H](O[C@@H]3OC[C@@H](O)[C@H](O)[C@H]3O)[C@@H](O)[C@@H]2O)[C@H](O)[C@H](O)[C@H]1O [CAMELLIASIDE B] | > 400 | > 400
3 | C[C@@H]1CC[C@@]2(OC1)O[C@H]1C[C@H]3[C@@H]4CC=C5C[C@@H](O[C@@H]6O[C@H](CO)[C@H](O[C@@H]7O[C@H](CO)[C@@H](O)[C@H](O[C@@H]8OC[C@@H](O)[C@H](O)[C@H]8O)[C@H]7O[C@@H]7O[C@H](CO)[C@@H](O)[C@H](O[C@@H]8O[C@H](CO)[C@@H](O)[C@H](O)[C@H]8O)[C@H]7O)[C@H](O)[C@H]6O)[C@H](O)C[C@]5(C)[C@H]4CC[C@]3(C)[C@H]1[C@@H]2C | 31 (≈ 25.6 µM) | 2.7 (≈ 2.23 µM)
4 | C[C@@H]1CC[C@@]2(OC1)O[C@H]1C[C@H]3[C@@H]4CC=C5C[C@@H](O[C@@H]6O[C@H](CO)[C@@H](O[C@@H]7O[C@@H](C)[C@H](O[C@@H]8O[C@@H](C)[C@H](O)[C@@H](O)[C@H]8O)[C@@H](O)[C@H]7O)[C@H](O)[C@H]6O[C@@H]6O[C@@H](C)[C@H](O)[C@@H](O)[C@H]6O)CC[C@]5(C)[C@H]4CC[C@]3(C)[C@H]1[C@@H]2C [PENNOGENIN RAHAMNOSYL CHACOTRIOSIDE] | 2.8 (≈ 2.76 µM) | 2 (≈ 1.97 µM)
5 | C[C@@H]1CC[C@@]2(OC1)O[C@H]1C[C@H]3[C@@H]4CC=C5C[C@@H](O[C@@H]6O[C@H](CO)[C@@H](O[C@@H]7O[C@@H](C)[C@H](O[C@@H]8O[C@@H](C)[C@H](O)[C@@H](O)[C@H]8O)[C@@H](O)[C@H]7O)[C@H](O)[C@H]6O[C@@H]6O[C@@H](C)[C@H](O)[C@@H](O)[C@H]6O)[C@H](O)C[C@]5(C)[C@H]4CC[C@]3(C)[C@H]1[C@@H]2C | 9.1 (≈ 8.82 µM) | 5.5 (≈ 5.33 µM)
6 | C[C@@H]1CC[C@@]2(OC1)O[C@H]1C[C@H]3[C@@H]4CC=C5C[C@@H](O[C@@H]6O[C@H](CO)[C@H](O[C@@H]7O[C@H](CO)[C@@H](O)[C@H](O[C@@H]8OC[C@@H](O)[C@H](O)[C@H]8O)[C@H]7O[C@@H]7O[C@H](CO)[C@@H](O)[C@H](O)[C@H]7O)[C@H](O)[C@H]6O)[C@H](O)C[C@]5(C)[C@H]4CC[C@]3(C)[C@H]1[C@@H]2C | 37 (≈ 35.3 µM) | 12 (≈ 11.4 µM)
7 | C[C@@H]1CC[C@@]2(OC1)O[C@H]1C[C@H]3[C@@H]4CC=C5C[C@@H](O[C@@H]6O[C@H](CO)[C@H](O[C@@H]7O[C@H](CO)[C@@H](O)[C@H](O[C@@H]8OC[C@@H](O)[C@H](O)[C@H]8O)[C@H]7O[C@@H]7O[C@H](CO)[C@@H](O)[C@H](O[C@@H]8O[C@H](CO)[C@@H](O)[C@H](O)[C@H]8O)[C@H]7O)[C@H](O)[C@H]6O)[C@H](O)C[C@]5(C)[C@H]4CC[C@]3(C)[C@@]1(O)[C@@H]2C | 34 (≈ 27.7 µM) | 5.5 (≈ 4.48 µM)
8 | C[C@@H]1CC[C@@]2(OC1)O[C@H]1C[C@H]3[C@@H]4CC=C5C[C@@H](O[C@@H]6O[C@H](CO)[C@H](O[C@@H]7O[C@H](CO)[C@@H](O)[C@H](O[C@@H]8OC[C@@H](O)[C@H](O)[C@H]8O)[C@H]7O[C@@H]7O[C@H](CO)[C@@H](O)[C@H](O)[C@H]7O)[C@H](O)[C@H]6O)[C@H](O)C[C@]5(C)[C@H]4CC[C@]3(C)[C@@]1(O)[C@@H]2C | 58 (≈ 54.5 µM) | 13 (≈ 12.2 µM)
